Bioassay records from PubChem BioAssay.
This is a sample that favours compounds with a hit; in the whole collection about 5.2% have one here.
WNV NS2B-NS3 inh: inhibitors of WNV NS2B-NS3 protease, primary screen, biochemical, fluorogenic substrate; z-score (no concentration beside the values); 65,000 compounds, 0.18% hits; Genome polyprotein (West Nile virus), P06935; fluorogenic substrate Ex360/Em465; active compounds read low; AID 577, 2007; in the data active means z-score below about -3
Target sequence (P06935 1371-1501 limits assumed): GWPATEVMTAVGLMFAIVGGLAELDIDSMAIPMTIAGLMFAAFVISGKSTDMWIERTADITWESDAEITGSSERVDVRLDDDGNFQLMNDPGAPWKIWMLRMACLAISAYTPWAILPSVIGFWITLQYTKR
Target sequence (P06935 1502-1679 limits assumed): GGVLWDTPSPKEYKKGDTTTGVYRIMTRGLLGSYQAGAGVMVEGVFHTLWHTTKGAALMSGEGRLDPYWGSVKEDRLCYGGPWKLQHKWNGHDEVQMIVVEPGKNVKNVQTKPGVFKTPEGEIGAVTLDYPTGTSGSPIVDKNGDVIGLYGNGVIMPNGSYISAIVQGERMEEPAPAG
Ecoli tolC: growth inhibitors of E. coli tolC mutant, primary screen, strain BW25113 ΔtolC::kan, 384-well | 65,000 compounds, 2.2% hits | AID 573, 2007 | growth inhibition, % at 10 µM (by protocol) | OD615;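 active means growth inhibition at or above a cutoff equal to the mean over every tested compound plus 3 SD, cut at about 60% in these data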;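 further: growth measured after 20 h incubation at 37 °C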
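Test system: E. coli BW25113 ΔtolC::kan bacteria | Medium: Kanamycin-containing LB broth (50 µg/mL) | Dosing: One dose of 10 µM final | Times: 20 h incubation with compound, 37 °C | Detection: Optical density read at 615 nm | Read-out basis: Percent growth inhibition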
M1 agonist: M1 muscarinic receptor agonists, primary screen, CHO-M1 cells, Fluo-4 calcium, agonist mode | Muscarinic acetylcholine receptor M1 | Fluo-4 calcium fluorescence; active compounds read high | B-score at 10 µM | 64,000 compounds, 3% hits | AID 626, 2007;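 active means fluorescence rise, raw or as B-score row- and column-corrected plate score, outside the 99.7% band of its plate's samples, either direction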
E coli WT exp: growth inhibitors of wild-type E. coli, primary screen, strain BW25113, expanded library, OD600; OD600 absorbance; growth inhibition, % at 100 µM; 98,000 compounds, 0.15% hits; AID 710, 2007;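 active means growth inhibition above about 50% at one test dose, limit read from the data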;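 further: growth measured after 20 h incubation at 37 °C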
AP ELISA ortho: alternative complement pathway inhibitors, primary screen, biochemical, ELISA, human serum, orthogonally pooled compounds; inhibition, % at 5 µM; LPS-coated ELISA, C3 deposition; tested in compound mixtures; 62,000 compounds, 0.08% hits;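 active means inhibition above 30% in each of the two pooled mixtures holding the compound, so the lower value exceeds 30%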;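 further: 0% = serum in Mg-EGTA without compound and 100% = EDTA serum blank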
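Test system – human serum alternative complement pathway, C3 deposition on LPS-coated wells · Buffer or medium – diluted human serum in Mg2+-EGTA GVB++ · Compound dosing – 5 µM each compound, pools of ten, 50 µM per pool · Schedule – 1 h serum-compound exposure at 37 °C · Measured by – Anti-C3 ELISA, OD 450 nm · Read-out basis – percent inhibition of C3 deposition onto LPS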
M1 antag: antagonists of rat M1 muscarinic receptor; B-score at 10 µM; AID 628, 2007; CHO-M1 cells, Fluo-4 calcium, ACh EC80 antagonist mode; active compounds read low; 64,000 compounds, 3.4% hits;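 active means calcium fluorescence response, raw or row-and-column corrected B-score, differing from the plate sample mean either way at a set confidence level, mostly lower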
M1 agonist conf: rat M1 muscarinic receptor agonists, confirmation, CHO-M1 cells, Fluo-4 calcium, duplicate retest. shares compounds with M1 agonist. Fluo-4 calcium fluorescence, agonist mode; actives lie on both sides. fluorescence change (max-min) at 10 µM. 1,700 compounds, 19% hits. AID 1488, 2009;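 active means fluorescence change differs from the solvent-only DMSO control mean at a set confidence level in both duplicate runs; inconclusive means differs from solvent-only control mean in just one of two runs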;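 further: an EC20 dose of acetylcholine follows compound addition during the same imaging run; raw fluorescence intensity difference in instrument units with no normalization to controls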
M4 ag counter: agonist activity at rat M4 receptor, confirmation, counter-screen for M1 allosteric modulator project, cell-based, agonist mode; AID 1741, 2009; shares compounds with M1 agonist; 1,700 compounds, 9% hits; CHO M4/Gqi5 cells, Fluo-4 calcium fluorescence; actives lie on both sides; fluorescence change (max-min) at 10 µM;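 active means fluorescence change differing from the plate's solvent-only control wells at 99.7% confidence in both duplicates, whether higher or lower; inconclusive means differs from solvent controls in only one of two duplicates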
The depositor's hits bear a star.

Results for Nc1c(C(=O)NCC2CCCO2)c2nc3ccccc3nc2n1-c1ccccc1 (stereo not given) ?
WNV NS2B-NS3 inh: 3.2; Ecoli tolC: -8; M1 agonist: 11*; E coli WT exp: -5; AP ELISA ortho: 3; M1 antag: -2.7; M1 agonist conf: inconclusive; M4 ag counter: -70

Results for O=C(O)c1ccccc1NCN1C(=O)C2CC=C(Cl)CC2C1=O (stereo not given) ?
WNV NS2B-NS3 inh: -0.54; Ecoli tolC: -22; M1 agonist: -2.2*; E coli WT exp: 1; AP ELISA ortho: 12; M1 antag: -0.34; M1 agonist conf: -26*; M4 ag counter: inconclusive

Results for N#CC1=C(SCc2ccccc2)NC(=O)CC1c1ccco1 (stereo not given) ?
WNV NS2B-NS3 inh: -0.02; Ecoli tolC: 9; M1 agonist: 4.3*; E coli WT exp: -3; AP ELISA ortho: 18; M1 antag: -0.46; M1 agonist conf: -8.3; M4 ag counter: inconclusive

Results for CCOc1ccccc1C(=O)NCC(=O)OCC(=O)N1C(C)CCCC1C (stereo not given) ?
WNV NS2B-NS3 inh: -0.3; Ecoli tolC: 8; M1 agonist: -2.6*; E coli WT exp: 6; AP ELISA ortho: 2; M1 antag: -0.3; M1 agonist conf: inconclusive; M4 ag counter: -84*

What do the screens show for `COc1cc(/C=c2\s/c(=C(/C#N)C(=O)N3CCCC3)n(-c3ccccc3)c2=O)ccc1O`?
WNV NS2B-NS3 inh: -1.2; Ecoli tolC: 6; M1 agonist: 48*; E coli WT exp: -9; AP ELISA ortho: 4; M1 antag: -0.43; M1 agonist conf: 40; M4 ag counter: 43

What do the screens show for `Cc1ccccc1OCC(O)Cn1c(SC(C)C)nc2c1c(=O)[nH]c(=O)n2C` (stereo not given)?
WNV NS2B-NS3 inh: 0.25; Ecoli tolC: 13; M1 agonist: 6.9*; E coli WT exp: -2; AP ELISA ortho: -11; M1 antag: -0.76; M1 agonist conf: -16; M4 ag counter: -28

How did COc1ccc(CNC(=O)C(CCSC)NC(=O)c2ccco2)cc1 (stereo not given) do in these assays?
E coli WT exp: 2

How did C=CCn1c(=O)/c(=C/c2ccc(O)cc2)s/c1=C(/C#N)c1nnc2n1CCCCC2 do in these assays?
WNV NS2B-NS3 inh: -0.94; Ecoli tolC: 12; M1 agonist: 43*; E coli WT exp: -8; AP ELISA ortho: 7; M1 antag: -0.69; M1 agonist conf: 90*; M4 ag counter: inconclusive

What do the screens show for `Cc1ccc(C2C(C(=O)c3ccco3)=C(O)C(=O)N2c2nnc(C)s2)cc1` (stereo not given)?
E coli WT exp: 2

Results for O=C(Nc1ccc(S(=O)(=O)N2CCCCC2)cc1)c1ccncc1 ?
WNV NS2B-NS3 inh: 0.11; Ecoli tolC: 11; M1 agonist: -2.9*; E coli WT exp: 2; AP ELISA ortho: 0; M1 antag: -0.55; M1 agonist conf: -22*; M4 ag counter: -72*

How did CCOC(=O)Cc1csc(NC(=O)c2c(O)c3ccccc3n(CC(C)C)c2=O)n1 do in these assays?
E coli WT exp: 4

What do the screens show for `CCc1nc(SCC(=O)N2CCN(c3ccccc3)CC2)c2c(=O)n(C)c(=O)n(C)c2n1`?
WNV NS2B-NS3 inh: -0.06; Ecoli tolC: -15; M1 agonist: 0.82; AP ELISA ortho: 9; M1 antag: -1.3

Results for CC(C)CN1C(=O)c2ccc(C(=O)Nc3ccncc3)cc2C1=O ?
WNV NS2B-NS3 inh: -1.5; Ecoli tolC: 9; M1 agonist: 5.2*; E coli WT exp: 5; AP ELISA ortho: 28; M1 antag: -1.1; M1 agonist conf: -17; M4 ag counter: -61

How did COc1ccc(N2C(=O)CC(NCc3cccc(F)c3)C2=O)cc1 (stereo not given) do in these assays?
WNV NS2B-NS3 inh: 0.46; Ecoli tolC: -12; M1 agonist: 0.055; AP ELISA ortho: 1; M1 antag: 0.19

How did COc1ccccc1NC(=O)CSc1nnc(C)o1 do in these assays?
WNV NS2B-NS3 inh: -0.08; Ecoli tolC: -2; M1 agonist: 2.4*; E coli WT exp: 2; AP ELISA ortho: 23; M1 antag: 0.078; M1 agonist conf: -12; M4 ag counter: -29

Results for COc1ccccc1NC(=O)C1=C(C)Nc2nc(-c3cccs3)nn2C1c1cccc(O)c1 (stereo not given) ?
WNV NS2B-NS3 inh: -0.64; Ecoli tolC: 14; M1 agonist: 8.5*; E coli WT exp: 2; AP ELISA ortho: 9; M1 antag: -1.3; M1 agonist conf: inconclusive; M4 ag counter: inconclusive

What do the screens show for `O=C(NCC(c1cccnc1)N1CCN(c2ccc(F)cc2)CC1)c1cccc(Cl)c1` (stereo not given)?
WNV NS2B-NS3 inh: 0.31; Ecoli tolC: 6; M1 agonist: 5.8*; E coli WT exp: 3; AP ELISA ortho: 13; M1 antag: -1.3; M1 agonist conf: inconclusive; M4 ag counter: -51

How did C/C(N)=C(/C#N)C(=O)CSc1nnc(Nc2cccc(C)c2)s1 do in these assays?
WNV NS2B-NS3 inh: 0.61; Ecoli tolC: -1; M1 agonist: -0.049; AP ELISA ortho: 3; M1 antag: -0.00099

How did Oc1ccccc1C1Nc2cccc3cccc(c23)N1 do in these assays?
WNV NS2B-NS3 inh: -1.9; Ecoli tolC: 4; M1 agonist: 2.7*; E coli WT exp: 12; AP ELISA ortho: 13; M1 antag: 0.034; M1 agonist conf: inconclusive; M4 ag counter: -22

How did Cc1cc(=O)[nH]c(SCc2cc(=O)n3nc(C)sc3n2)n1 do in these assays?
WNV NS2B-NS3 inh: 1.1; Ecoli tolC: -7; M1 agonist: 1.2; E coli WT exp: 9; AP ELISA ortho: 12; M1 antag: 0.25

Results for Clc1ccc(OCCn2ccnc2)c(Br)c1 ?
E coli WT exp: 27

How did Cc1cccc(NC(=O)c2cc(NC(=O)c3ccco3)ccc2Cl)n1 do in these assays?
WNV NS2B-NS3 inh: 0.52; Ecoli tolC: 18; M1 agonist: 2.5*; E coli WT exp: -14; AP ELISA ortho: 2; M1 antag: -0.88; M1 agonist conf: 0.72; M4 ag counter: -8

Results for CCc1nc(N)c(C#N)c(-c2ccccc2OC)c1C ?
WNV NS2B-NS3 inh: 0.52; Ecoli tolC: 12; M1 agonist: 0.052; E coli WT exp: -8; AP ELISA ortho: 9; M1 antag: 0.55
